MrgX1 antag: human MrgX1 receptor antagonism, primary screen. MRGX1-HEK293 calcium flux, Fluo-4, BAM8-22 antagonism; stronger effect = lower value. B-score at 10 µM. 1.3% of 310,000 active;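 active = calcium-response B-score plate-corrected more than 3 library SD below zero, starting fluorescence within 5 deviations, no agonist response on first addition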;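 also: peak minus trough fluorescence over baseline after final BAM8-22 challenge near maximal dose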
Target sequence (Q96LB2 whole entry, looked up): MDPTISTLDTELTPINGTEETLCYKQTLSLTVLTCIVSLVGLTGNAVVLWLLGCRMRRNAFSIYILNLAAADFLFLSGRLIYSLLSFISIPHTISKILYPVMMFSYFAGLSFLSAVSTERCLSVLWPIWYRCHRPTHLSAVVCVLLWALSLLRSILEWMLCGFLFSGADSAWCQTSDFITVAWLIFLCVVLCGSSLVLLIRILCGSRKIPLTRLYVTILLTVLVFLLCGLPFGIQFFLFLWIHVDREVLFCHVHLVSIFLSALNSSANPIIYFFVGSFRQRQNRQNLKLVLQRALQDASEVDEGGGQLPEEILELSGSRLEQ
RGS4 act: potentiators or activators of RGS4; HEK293 M3R/inducible RGS4, carbachol calcium flux Fluo4; stronger effect = lower value; B-score at 10 µM; 0.92% of 310,000 active;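 active = B-score of the integrated calcium signal more than 4 SD below the library mean, with starting fluorescence not abnormally high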;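 also: negative B-score means reduced calcium response which marks RGS4 activation or potentiation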
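Also added: carbachol at ECmax as muscarinic agonist stimulus; Assay system: HEK293 cells with stable M3R and inducible RGS4; Timing: overnight RGS4 induction, 30 min dye load 37 °C, 20 min compound RT; Measured by: Fluo4-AM (2 µM) calcium-flux fluorescence, kinetic read.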
MrgX1 PAM: allosterically activates human MrgX1 receptor signaling; B-score at 10 µM; Q96LB2; 0.63% of 310,000 active; MrgX1-HEK293, Fluo-4 calcium flux, FDSS; stronger effect = higher value;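 active = plate-corrected calcium response at least 3 library SD above typical, normal starting fluorescence, not activating the receptor alone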;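 also: compound read alongside a low EC10 to EC30 dose of BAM8-22 agonist; peak minus trough fluorescence over baseline measured at the second addition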
RGS4 block: inhibitors of human RGS4; P49798; HEK293 M3R/RGS4 inducible, Fluo-4 calcium flux; stronger effect = higher value; triggered by carbachol at its EC20; B-score at 10 µM; 0.45% of 310,000 active; AID 463165;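 active = B-score, a plate-corrected calcium signal, over three deviations above library mean, with baseline fluorescence within five deviations of library mean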;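 also: RGS4 expression induced by doxycycline in cells with stable M3 receptor; B-score is computed from the integrated fluorescence ratio over baseline after carbachol; higher B-score means a larger calcium signal and so more RGS4 inhibition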
Target sequence (P49798 whole entry, looked up): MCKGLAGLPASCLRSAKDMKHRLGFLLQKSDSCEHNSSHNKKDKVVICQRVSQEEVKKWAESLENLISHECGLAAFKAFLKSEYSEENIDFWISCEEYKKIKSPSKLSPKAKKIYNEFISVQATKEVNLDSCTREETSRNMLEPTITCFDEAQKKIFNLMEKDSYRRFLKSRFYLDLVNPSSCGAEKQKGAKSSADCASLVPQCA
MrgX1 ag: agonists of human MrgX1 receptor | 0.44% of 310,000 active | MrgX1-HEK293 cells, Fluo-4 calcium fluorescence, agonist mode; stronger effect = higher value | AID 588627 | B-score at 10 µM;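 active = calcium response B-score plate-corrected fluorescence ratio at least 3 library SD, with starting fluorescence B-score inside 5 SD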
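Material: MrgX1-expressing HEK293 cells; input: 15,000 cells per well; doses: test compound given as first of three sequential additions; schedule: overnight plating before 1 h dye loading; technique: Fluo-4 NW calcium-flux fluorescence, kinetic read; evaluation: baseline-normalised fluorescence change ratio, B-scored; control set: plate-wise positive and negative controls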
MrgX1 ag confirm: confirmation of human MrgX1 receptor agonists. shares compounds with MrgX1 ag. MrgX1-HEK293, Fluo-4 calcium fluorescence, FDSS. activation, % at 10 µM. 78% of 600 active;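 active = calcium signal rise, corrected for plate position, at least 3 library SD high, with starting brightness within 5 such deviations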
HEK293 Ca flux: MrgX1 antagonist counter-screen hit in parental HEK293 cells | shares compounds with MrgX1 antag | Fluo-4 calcium fluorescence, FDSS | fluorescence ratio F(max-min)/F0 at 10 µM | 2% of 4,000 active;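 active = duplicate-averaged calcium fluorescence ratio at least three times the standard deviation of buffer wells, a nonspecific response in parental cells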
HEK293 Ca counter: activity in parental HEK293 cells without MrgX1; shares compounds with MrgX1 antag; parental HEK293 calcium flux, Fluo-4 fluorescence ratio; stronger effect = higher value; fluorescence ratio F(max-min)/F0 at 10 µM; 0.4% of 4,000 active; AID 624114;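 active = calcium fluorescence ratio, averaged over duplicates, at least 3 SD of the buffer-well ratio, meaning a nonspecific response in receptor-free cells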;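 also: untransfected parental HEK293 lacking MrgX1 used as counterscreen for MrgX1 allosteric activators; fluorescence change taken during the second addition on a kinetic imager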
HEK293 Ca cntr2: MrgX1 activator counter-screen hit in parental HEK293 cells. shares compounds with MrgX1 antag. Fluo-4 calcium fluorescence (FDSS); stronger effect = higher value. fluorescence ratio F(max-min)/F0 at 10 µM. 8.7% of 4,000 active. AID 624115;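 active = calcium fluorescence ratio at least three times the spread of buffer wells, meaning a non-specific response in parental cells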
The depositor's hits bear a star; i = inactive; nt = no result shown. The list is not random: actives were taken first. Their share in the collection is about 3.5%.

SMILES | MrgX1 antag | RGS4 act | MrgX1 PAM | RGS4 block | MrgX1 ag | MrgX1 ag confirm | HEK293 Ca flux | HEK293 Ca counter | HEK293 Ca cntr2
Cc1ccc(CNC(=O)C2CCC(=O)N(CCCN3CCOCC3)C2)cc1 (centres undefined) | i | i | i | i | i | nt | nt | nt | nt
Nc1c(C(=O)Nc2nc3ccccc3s2)sc2nc(-c3cccs3)ccc12 | i | i | i | i | 29* | 157%* | i | i | i
CCOC(=O)N1CCC(=NNc2ccnc3cc(Cl)ccc23)CC1 | i | i | i | i | i | nt | nt | nt | nt
CCCc1nc2ccccc2c(=O)n1/N=C/c1c(C)[nH]n(-c2ccc(C)cc2)c1=O | i | i | i | i | 78* | 320%* | i | i | 91*
Cc1ccc(Cl)cc1NC(=S)NCCCSC1CCCCC1 | i | i | i | i | i | nt | nt | nt | nt
COc1ccc(C(=O)NC(=S)NNC(=O)[C@H]2C[C@@H]2c2ccccc2)cc1OC | i | i | i | i | 67* | 378%* | i | i | 72*
COc1ccccc1N=C1NC(=O)/C(=C/c2ccc(N(C)C)cc2)S1 | i | i | i | i | 65* | i | 0.22* | i | 128*
COc1ccc(C(=O)NNC(=S)NC(=O)c2cccs2)cc1 | i | i | i | i | 122* | 339%* | i | i | 94*
N#Cc1ccc(-c2cccnc2)nc1SCC(=O)c1ccccc1 | i | i | i | i | 30* | 197%* | i | i | i
CCCOC(=O)Cn1cnc2scc(-c3ccc(C)cc3)c2c1=O | i | i | i | i | i | nt | nt | nt | nt
N#Cc1ccc(-c2ccccc2)nc1SCCN1CCOCC1 | i | i | i | i | 28* | 171%* | i | i | i
CSc1ccccc1NC(=O)CSc1nnc(COc2ccccc2)o1 | i | i | i | i | i | nt | nt | nt | nt
Cc1ccc(C(=O)NC(=S)NNC(=O)c2ccccc2[N+](=O)[O-])cc1 | i | i | i | i | 77* | 413%* | i | i | 78*
CCCCCCOc1ccc(/C(N)=N/O)cc1 | i | i | i | i | i | nt | nt | nt | nt
CC(=O)c1cccc(NC(=O)/C(=C/c2ccncc2)NC(=O)c2ccccc2)c1 | i | i | i | i | i | nt | nt | nt | nt
Cc1[nH][nH]c(=O)c1C(c1ccc(-c2ccc(Cl)c(Cl)c2)o1)c1c(C)[nH][nH]c1=O | i | i | i | i | i | nt | nt | nt | nt
COc1ccc(C(=O)NC2CC2)cc1OC1CCN(Cc2cc(C)c(C)cc2C)CC1 | i | i | i | i | i | nt | nt | nt | nt
COc1ccc2c(c1)cc1n2CCN=C1N | i | i | i | i | 31* | 138%* | i | i | i
CCSc1nc(C(F)(F)F)cc(=O)n1-c1ccccc1 | i | i | i | i | i | nt | nt | nt | nt
O=C(Nc1nnc(-c2ccc(F)cc2)o1)c1cc(Cl)sc1Cl | i | i | i | i | 114* | 527%* | i | i | 100*
O=S(=O)(Nc1cccc(-c2ccc3nncn3n2)c1)c1cccc(F)c1 | i | i | i | i | 37* | 177%* | i | i | i
CCN(CC)c1ccc(-c2sc(Nc3ccccc3)n[n+]2-c2ccc(F)cc2)cc1 | i | i | i | i | i | nt | nt | nt | nt
COc1cc(C(=O)NC(=S)NNC(=O)[C@H]2C[C@@H]2c2ccccc2)cc(OC)c1OC | i | i | i | i | 96* | 386%* | i | i | 76*
Cc1cc(C)cc(NC(=O)CS(=O)(=O)c2cccc3nsnc23)c1 | i | i | i | i | i | nt | nt | nt | nt
COc1ccc(N=C2NC(=O)S/C2=C\c2ccc(N(C)C)cc2)cc1 | i | -7.2* | i | i | 26* | 230%* | i | i | 57*
SMILES | MrgX1 antag | RGS4 act | MrgX1 PAM | RGS4 block | MrgX1 ag | MrgX1 ag confirm | HEK293 Ca flux | HEK293 Ca counter | HEK293 Ca cntr2
O=C(Nc1nnc(-c2ccccc2)o1)c1cc(Cl)sc1Cl | i | i | i | i | 43* | 442%* | i | i | 88*
COc1ccc(C(=O)CNc2ccc(C)cc2C)cc1 | i | i | i | i | i | nt | nt | nt | nt
O=c1c2ccccc2sn1-c1ccccc1 | i | i | i | i | 41* | 229%* | i | i | 49*
COc1ccc(S(=O)(=O)N2CCCOC2CNC(=O)C(=O)NCc2ccccc2F)cc1C (centres undefined) | i | i | i | i | i | nt | nt | nt | nt
O=C(NC(CSSCC(NC(=O)c1ccccc1)C(=O)O)C(=O)O)c1ccccc1 (centres undefined) | i | i | i | i | i | nt | nt | nt | nt
Cc1ccc(NC(=O)NCC2CC2(Cl)Cl)cc1 (centres undefined) | i | i | i | i | i | nt | nt | nt | nt
CCOC(=O)c1cc2c(ccn2C)n1Cc1ccc(C#N)cc1 | i | i | i | i | 27* | 132%* | i | i | i
Cc1cc(-c2nn(-c3ccccc3F)cc2CN2CCN(c3ccncc3)CC2)c(C)s1 | i | i | i | i | 56* | 268%* | i | i | i
CCCCn1c(N)c(N(CC(C)C)C(=O)c2ccc(S(=O)(=O)N3CCCCC3)cc2)c(=O)[nH]c1=O | i | i | i | i | i | nt | nt | nt | nt
CC1CCCCN1S(=O)(=O)c1ccc(C(=O)Nc2nnc(-c3ccccc3Cl)o2)cc1 (centres undefined) | i | i | i | i | 41* | 323%* | i | i | 63*
Cc1ccc(NC(=O)c2cccs2)cc1NC(=O)c1cccnc1 | i | i | i | i | i | nt | nt | nt | nt
COc1ccc(OC)c(Nc2nc(N)nc(CSc3nnc(N)s3)n2)c1 | i | i | i | i | i | nt | nt | nt | nt
C/C(=N\NC(=O)c1cc2ccccc2cc1O)c1ccccn1 | i | i | i | i | 68* | 458%* | i | i | 109*
CCOCCCNC(=O)CN1C(=O)COc2ccc(S(=O)(=O)N3CC(C)CC(C)C3)cc21 (centres undefined) | i | i | i | i | i | nt | nt | nt | nt
CC(C)OC(=O)CN1C(=O)S/C(=C/c2ccc(N3CCCCC3)o2)C1=O | i | i | i | i | 64* | i | 0.079* | i | i
CCOC(=O)c1c(C)nc2c(c1-c1cc(OC)ccc1OC)C(=O)c1ccccc1-2 | i | i | i | i | i | nt | nt | nt | nt
CC(C)(C)c1ccc(S(=O)(=O)/N=C2\C=C(NS(=O)(=O)c3ccccc3)C(=O)c3ccccc32)cc1 | i | i | i | i | 27* | 80%* | i | i | 57*
O=C(O)c1nn(CC(=O)N(C2CCCCC2)C2CCCCC2)c(=O)c2ccccc12 | i | i | i | i | i | nt | nt | nt | nt

Screening results (PubChem)
